For 20 compounds, Activity, IC50 and HC50 results are on record in ChEMBL document CHEMBL4613213, “Anibamine and Its Analogues: Potent Antiplasmodial Agents from Aniba citrifolia” (J Nat Prod, 2020).

Series [1] relates to Plasmodium falciparum. Description: Antiplasmodial activity against Plasmodium falciparum Dd2 schizonts form infected in erythrocytes assessed as reduction in parasite growth at 1.25 uM after 6 hrs by Giemsa staining based light microscopic method. The series is classed as functional, organism-based. In outline:
(§1)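 Dd2 intraerythrocytic cultures were treated either at ring stage (2–4 h post-invasion) or at schizont stage (40–42 post-invasion). Development and morphology were followed by light microscopy of Giemsa-stained thin blood smears at 6, 24, 48 and 72 h of treatment and compared with untreated controls. Data come from two or more independent experiments.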

Series [2] concerns Plasmodium falciparum. The series can be described thus: Antiplasmodial activity against Plasmodium falciparum Dd2 schizonts form infected in erythrocytes assessed as reduction in parasite growth at 0.5 uM after 6 hrs by Giemsa staining based light microscopic method. Format: functional, organism-based. The method in brief:
(§2)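 Compound added at schizont stage (40–42 post-invasion). Morphology assessed on Giemsa-stained thin blood smears at 6, 24 and 48 h of treatment and compared with untreated controls. Two or more independent experiments.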

The subject of series [3] is Plasmodium falciparum. The series can be described thus: Antiplasmodial activity against Plasmodium falciparum Dd2 schizonts form infected in erythrocytes assessed as reduction in reinvasion at 1.25 uM after 6 hrs by Giemsa staining based light microscopic method. Format: functional, organism-based. In outline:
as §1

The subject of series [4] is Plasmodium falciparum. Description: Antiplasmodial activity against Plasmodium falciparum Dd2 schizonts form infected in erythrocytes assessed as reduction in reinvasion at 0.5 uM after 6 hrs by Giemsa staining based light microscopic method. The series is classed as functional, organism-based. The method in brief:
as §2

In series [5] the test system is Plasmodium falciparum. Description: Antiplasmodial activity against Plasmodium falciparum Dd2 schizonts form infected in erythrocytes assessed as reduction in ring stage formation at 1.25 uM after 6 hrs by Giemsa staining based light microscopic method. The series is classed as functional, organism-based. In outline: as §1
Series [6] has as its system Plasmodium falciparum. Description: Antiplasmodial activity against Plasmodium falciparum Dd2 schizonts form infected in erythrocytes assessed as reduction in ring stage formation at 0.5 uM after 6 hrs by Giemsa staining based light microscopic method. The series is classed as functional, organism-based. In outline:
as §2

In series [7] the test system is Plasmodium falciparum. The series can be described thus: Antiplasmodial activity against Plasmodium falciparum Dd2 schizonts form infected in erythrocytes assessed as reduction in trophozoites formation at 0.5 uM after 48 hrs by Giemsa staining based light microscopic method. The series is classed as functional, organism-based. In outline:
as §2

Series [8] has as its system Plasmodium falciparum. Description: Antiplasmodial activity against Plasmodium falciparum Dd2 schizonts form infected in erythrocytes assessed as morphological defects at 0.5 uM after 48 hrs by Giemsa staining based light microscopic method. The series is classed as functional, organism-based. The method in brief:
as §2

Series [9] deals with Plasmodium falciparum. Description: Antiplasmodial activity against Plasmodium falciparum Dd2 assessed as reduction in parasite growth after 72 hrs by SYBR Green 1 staining based assay. Format: functional, organism-based. The method in brief: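 Dd2 cultures started at ring stage, 1% hematocrit and 1% parasitemia. Grown 72 h at 37 °C in 5% CO2/5% O2/90% N2 across increasing drug concentrations. Viability read by SYBR Green I DNA quantitation in lysis buffer. IC50 from nonlinear regression; mean of three independent determinations, each in triplicate, ± SEM.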

Series [10] is described as follows: Hemolytic activity in human RBC. The series is classed as cell-based, Erythrocyte. Particulars: human red blood cells (erythrocytes).
In series [11] the test system is Plasmodium falciparum. Description: Antiplasmodial activity against Plasmodium falciparum Dd2 ring stage form infected in erythrocytes assessed as reduction in parasite growth at 0.5 uM after 6 to 72 hrs by Giemsa staining based light microscopic method. The series is classed as functional, organism-based. The method in brief:
(§3)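 Compound added at ring stage (2–4 h post-invasion). Development followed on Giemsa-stained thin blood smears after 6, 24, 48 and 72 h of treatment and compared with untreated controls. Two or more independent experiments.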

The test system of series [12] is Plasmodium falciparum. Description: Antiplasmodial activity against Plasmodium falciparum Dd2 ring stage form infected in erythrocytes assessed as reduction in reinvasion at 0.5 uM after 48 to 72 hrs by Giemsa staining based light microscopic method. The series is classed as functional, organism-based. In outline:
as §3

Series [13] concerns Plasmodium falciparum. The series can be described thus: Antiplasmodial activity against Plasmodium falciparum Dd2 schizonts form infected in erythrocytes assessed as reduction in parasite growth at 1 uM after 6 hrs by Giemsa staining based light microscopic method. The series is classed as functional, organism-based. The method in brief:
as §2

Series [14] has as its system Plasmodium falciparum. The series can be described thus: Antiplasmodial activity against Plasmodium falciparum Dd2 schizonts form infected in erythrocytes assessed as reduction in reinvasion at 1 uM after 6 hrs by Giemsa staining based light microscopic method. Format: functional, organism-based. The method in brief: as §2
Series [15] has as its system Plasmodium falciparum. Description: Antiplasmodial activity against Plasmodium falciparum Dd2 schizonts form infected in erythrocytes assessed as reduction in ring stage formation at 1 uM after 6 hrs by Giemsa staining based light microscopic method. The series is classed as functional, organism-based. The method in brief: as §2
Series [16] concerns Plasmodium falciparum. The series can be described thus: Antiplasmodial activity against Plasmodium falciparum Dd2 ring stage form infected in erythrocytes assessed as reduction in parasite growth at 1 uM after 6 to 72 hrs by Giemsa staining based light microscopic method. Format: functional, organism-based. In outline: as §3
Series [17] concerns Plasmodium falciparum. Description: Antiplasmodial activity against Plasmodium falciparum Dd2 ring stage form infected in erythrocytes assessed as reduction in reinvasion at 1 uM after 48 to 72 hrs by Giemsa staining based light microscopic method. Format: functional, organism-based. The method in brief:
as §3

In a further series the test system is A2780. Description: Cytotoxicity against human A2780 cells assessed as reduction in cell viability after 2 days by AlamarBlue assay. Format: ADME, cell-based. Particulars: A2780, 48 h. (The colour change of resazurin is a common sign of viable cells or microbes.)
In series [18] the test system is Plasmodium falciparum. The series can be described thus: Antiplasmodial activity against Plasmodium falciparum Dd2 schizonts form infected in erythrocytes assessed as reduction in trophozoites formation at 1 uM after 48 hrs by Giemsa staining based light microscopic method. The series is classed as functional, organism-based. In outline:
as §2

Series [19] has as its system Plasmodium falciparum. Description: Antiplasmodial activity against Plasmodium falciparum Dd2 schizonts form infected in erythrocytes assessed as morphological defects formation at 1 uM after 48 hrs by Giemsa staining based light microscopic method. Format: functional, organism-based. In outline: as §2
Where [20] appears, read: Plasmodium falciparum, Dd2, 72 h, read-out: IC50.

SMILES strings stand for the structures. Active and inactive are the calls of the source. No cut-off for these calls is given here.

As to `CCCCCCCC/C=C\c1c(C)c(/C=C\CCCCCCCC)c2[n+](c1C)CCC2`, the outcome with Plasmodium falciparum [1], in the series with Plasmodium falciparum [2], in the series with Plasmodium falciparum [3], in the series with Plasmodium falciparum [4], with Plasmodium falciparum [5] and with Plasmodium falciparum [6] was inactive. For the same compound, the result with Plasmodium falciparum [7] and in the series on Plasmodium falciparum [8] was Active.

As for `CCCCCCCC/C=C/c1c(C)c(/C=C/CCCCCCCC)c2[n+](c1C)CCCCC2`, the IC50 with Plasmodium falciparum [9] (setting [20]) is 0.06 µM. The same compound came in with an HC50 in series [10] of over 58 µM. Also, the outcome with Plasmodium falciparum [2], with Plasmodium falciparum [4] and in the series on Plasmodium falciparum [6] was inactive. Moreover, the outcome in the series on Plasmodium falciparum [7] and in the series with Plasmodium falciparum [8] was Active.

As for `CCCCCCCC/C=C\c1c(C)nc(CCCOC)c(/C=C\CCCCCCCC)c1C`, the IC50 with Plasmodium falciparum [9] (setting [20]) was determined as 19.3 µM.

As to `CCCCCCCC/C=C/c1c(C)cc(CCCOC)nc1C`, the half-inhibitory concentration (IC50) in the series on Plasmodium falciparum [9] (setting [20]) came to 6.7 µM.

Regarding `CCCCCCCCCCc1c(C)nc(C)c(CCCCCCCCCC)c1C`, the IC50 in the series on Plasmodium falciparum [9] (setting [20]) is over 20 µM.

Regarding `C[C@@H]1CC[C@H]2[C@@H](C)C(=O)O[C@@H]3O[C@@]4(C)CC[C@@H]1[C@]32OO4` [ARTEMISININ], the IC50 in the series with Plasmodium falciparum [9] (setting [20]) was 0.0065 µM.

For the compound `CCCCCCCC/C=C/c1c(C)cc(C)[n+]2c1CCC2`, the IC50 in the series with Plasmodium falciparum [9] (setting [20]) is 0.058 µM. Also, the result in the series on Plasmodium falciparum [2], in the series with Plasmodium falciparum [4], in the series with Plasmodium falciparum [6], in the series with Plasmodium falciparum [11] and with Plasmodium falciparum [12] was inactive.

With `CCCCCCCC/C=C/c1c(C)cc(C)nc1CCCOC`, the IC50 with Plasmodium falciparum [9] (setting [20]) is over 20 µM.

On to `CCCCCCCC/C=C\c1c(C)cc2[n+](c1C)CCC2`, for which the IC50 in the series with Plasmodium falciparum [9] (setting [20]) worked out at 0.142 µM. Further, the result in the series on Plasmodium falciparum [13], in the series on Plasmodium falciparum [14], in the series on Plasmodium falciparum [15], with Plasmodium falciparum [16] and with Plasmodium falciparum [17] was inactive.

Turning to `CCCCCCCC/C=C/c1c(C)c(/C=C/CCCCCCCC)c2[n+](c1C)CCC2`, in the series with Plasmodium falciparum [9] (setting [20]), the IC50 was found to be 0.096 µM. The compound also registered an HC50 in series [10] of over 58 µM. In addition, the outcome in the series on Plasmodium falciparum [2], in the series on Plasmodium falciparum [4] and with Plasmodium falciparum [6] was inactive. The result with Plasmodium falciparum [7] and in the series on Plasmodium falciparum [8] was Active.

As for `CCCCCCCC/C=C/c1c(C)c(CCCCCCCCCC)c2[n+](c1C)CCC2`, the figures for the IC50 in the series on Plasmodium falciparum [9] (setting [20]) and in the series with A2780 were 0.244 µM and 0.241 µM, respectively.

Take `C=CCc1c(O)c(OC)cc2c1O[C@H](c1ccc3c(c1)OCO3)[C@H]2C`: the IC50 in the series with Plasmodium falciparum [9] (setting [20]) is 30 µM; in the series on A2780, 10 to 35 µM.

Take `CCCCCCCC/C=C\c1c(C)c(/C=C\CCCCCCCC)c2[n+](c1C)CCC2` [AANIBAMINE]: the IC50 in the series with Plasmodium falciparum [9] (read-out: IC50) is 0.11 µM. For the same compound, the HC50 in series [10] is over 58 µM.

On to `CCCCCCCC/C=C\c1c(C)c(/C=C\CCCCCCCC)c2[n+](c1C)CCCCC2`, for which the IC50 in the series on Plasmodium falciparum [9] (setting [20]) amounted to 0.067 µM. Further, the HC50 in [10] was over 58 µM. The result in the series on Plasmodium falciparum [2], in the series with Plasmodium falciparum [4] and in the series with Plasmodium falciparum [6] was inactive. The result in the series on Plasmodium falciparum [7] and in the series on Plasmodium falciparum [8] was Active.

As to `CCCCCCCC/C=C\c1c(C)nc(C)c(/C=C/CCCCCCCC)c1C`, in the series with Plasmodium falciparum [9] (setting [20]), the IC50 was 20 µM.

In the case of `CCCCCCCCCCc1c(C)cc(C)nc1CCCOC`, the IC50 in the series with Plasmodium falciparum [9] (setting [20]) is over 20 µM.

Take `CCCCCCCCCCc1c(C)cc(CCCOC)nc1C`: the IC50 in the series on Plasmodium falciparum [9] (setting [20]) amounted to 5.3 µM.

Turning to `CCCCCCCCCCc1c(C)c(CCCCCCCCCC)c2[n+](c1C)CCCCC2`, the IC50 in the series with Plasmodium falciparum [9] (setting [20]) was 0.077 µM. This compound displayed an HC50 in series [10] of over 58 µM. Besides, the outcome with Plasmodium falciparum [13], in the series with Plasmodium falciparum [14] and in the series with Plasmodium falciparum [15] was inactive. Besides, the outcome in the series with Plasmodium falciparum [18] and in the series on Plasmodium falciparum [19] was Active.

For the compound `C=CC[C@@]1(OC)C=C2C(=CC1=O)O[C@H](c1ccc3c(c1)OCO3)[C@H]2C`, the IC50 entry is “Not Active” in the series on Plasmodium falciparum [9] and 10 to 50 µM with A2780.

For the compound `CCCCCCCCCCc1c(C)cc(C)nc1C`, in the series on Plasmodium falciparum [9] (setting [20]), the half-maximal inhibitory concentration (IC50) is over 20 µM.

As usually defined, the IC50 is the midpoint of a concentration-inhibition curve. The HC50 is the concentration giving 50% haemolysis. Low values mean stronger haemolysis, high ones weaker haemolysis.
